Assay [1] deals with J774. The assay is described as follows: Downregulation of LPS-induced MCP-1 mRNA levels in mouse J774 cells after 3 to 6 hrs by qRT-PCR method. In kind it is functional, cell-based. The procedure, abridged:
(§1)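 Activated J774 cells received compound at 10 μM alongside LPS. At 3, 6 or 24 h, total RNA was extracted and iNOS, IL-6 or MCP-1 mRNA was measured by TaqMan quantitative RT-PCR (40 cycles, 95 °C/60 °C) in duplicate. Levels came from a standard curve and were normalized to GAPDH. n = 4 versus LPS only.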

The subject of assay [2] is Mus musculus. Briefly: Antiinflammatory activity in C57BL/6NCrl mouse assessed as inhibition of carrageenan-induced paw edema at 10 mg/kg, ip administered 2 hrs prior to carrageenan challenge measured after 3 hrs by plethysmometry. In kind it is functional. The essentials: (§2)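 Eight-week-old male mice were dosed ip with compound (10 mg/kg), dexamethasone (2 mg/kg) or PBS-8% DMSO vehicle 2 h before carrageenan. Under medetomidine/ketamine anesthesia, 45 μL of 1.5% λ-carrageenan in saline was given intradermally into one hindpaw, with saline in the contralateral paw. Paw volume was measured by plethysmometer before and at 3 and 6 h. n = 6–12.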

Assay [3] deals with J774. Briefly: Downregulation of LPS-induced IL-6 mRNA levels in mouse J774 cells after 6 hrs by qRT-PCR method. It counts as functional, cell-based. The essentials:
as §1

Assay [4] has as its system J774. The assay is described as follows: Antiinflammatory activity against mouse J774 cells assessed as inhibition of LPS-induced COX-2 expression measured as remaining protein levels at 10 uM after 24 hrs by Western blot analysis. In kind it is functional. The procedure, abridged:
(§3)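 Murine J774 macrophages were grown 72 h to confluence in DMEM with 10% heat-inactivated FBS at 37 °C, 5% CO2. Compound was added in fresh medium with LPS for 24 h. Cells were lysed, and 20 μg protein was immunoblotted for COX-2 or iNOS with actin as the loading control, detected by chemiluminescence. n = 4, mean ± SEM versus LPS alone.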

The test system of assay [5] is J774. The assay is described as follows: Downregulation of LPS-induced IL-6 expression in mouse J774 cells at 0.3 to 10 uM after 24 hrs by ELISA. It counts as functional, cell-based. The procedure, abridged: (§4)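 LPS-stimulated J774 cells were incubated 24 h with compound at 0.3–10 μM. IL-6 and MCP-1 concentrations in the medium were determined by ELISA. Mean + SEM, n = 4, compared with LPS alone.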

For assay [6], the system named is J774. Briefly: Antiinflammatory activity in mouse J774 cells assessed as inhibition of LPS-induced iNOS expression measured as remaining protein levels at 10 uM after 24 hrs by Western blot analysis. It counts as functional. The procedure, abridged:
as §3

For assay [7], the system named is J774. The assay is described as follows: Antiinflammatory activity against mouse J774 cells assessed as inhibition of LPS-induced IL-6 production measured as remaining IL-6 levels at 10 uM after 24 hrs by ELISA. In kind it is functional. The procedure, abridged:
(§5)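 J774 macrophages were grown 72 h to confluence, then exposed to LPS with compound at 10 μM in fresh medium for 24 h. IL-6 and MCP-1 in the culture medium were quantified by ELISA. n = 4, mean ± SEM relative to LPS-only cells.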

The test system of assay [8] is J774. Briefly: Downregulation of LPS-induced MCP-1 expression in mouse J774 cells at 0.3 to 10 uM after 24 hrs by ELISA. In kind it is functional, cell-based. The procedure, abridged:
as §4

The test system of assay [9] is J774. The assay is described as follows: Antiinflammatory activity in mouse J774 cells assessed as inhibition of LPS-induced nitric oxide production measured as remaining nitric oxide levels at 10 uM by Griess assay. It counts as functional. The essentials: (§6)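 Confluent J774 monolayers were treated with LPS plus compound at 10 μM in fresh medium, 24 h. NO was read as accumulated nitrite in the medium by Griess reaction. n = 4, mean ± SEM versus cells cultured with LPS only.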

In assay [10] the test system is J774. Briefly: Downregulation of LPS-induced iNOS mRNA levels in mouse J774 cells after 6 to 24 hrs by qRT-PCR method. In kind it is functional, cell-based. The procedure, abridged: as §1
The test system of assay [11] is J774. Briefly: Antiinflammatory activity against mouse J774 cells assessed as inhibition of LPS-induced MCP-1 production measured as remaining MCP-1 levels at 10 uM after 24 hrs by ELISA. It counts as functional. The procedure, abridged: as §5
Assay [12] deals with J774. The assay is described as follows: Downregulation of LPS-induced iNOS expression in mouse J774 cells at 0.3 to 10 uM after 24 hrs by Western blot analysis. In kind it is functional, cell-based. The procedure, abridged: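 Dose–response was run in LPS-activated J774 macrophages over 24 h, with iNOS protein detected by Western blot and actin as the loading control.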

The subject of assay [13] is Mus musculus. Briefly: Antiinflammatory activity in C57BL/6NCrl mouse assessed as inhibition of carrageenan-induced paw edema at 10 mg/kg, ip administered 2 hrs prior to carrageenan challenge measured after 6 hrs by plethysmometry. In kind it is functional. The essentials:
as §2

Assay [14] relates to J774. Briefly: Antiinflammatory activity against mouse J774 cells assessed as inhibition of LPS-induced MCP-1 production at 10 uM after 24 hrs by ELISA. It counts as functional. The note with it: J774, 24 h. The procedure, abridged:
as §5

The test system of assay [15] is J774. The assay is described as follows: Antiinflammatory activity against mouse J774 cells assessed as inhibition of LPS-induced iNOS expression at 10 uM after 24 hrs by Western blot analysis. It counts as functional, cell-based. The essentials: as §3
Assay [16] concerns J774. Briefly: Antiinflammatory activity against mouse J774 cells assessed as inhibition of LPS-induced IL-6 production at 10 uM after 24 hrs by ELISA. It counts as functional. The settings on record: J774, 24 h. The essentials:
as §5

Assay [17] has as its system J774. Briefly: Antiinflammatory activity against mouse J774 cells assessed as inhibition of LPS-induced nitric oxide production at 10 uM by Griess assay. In kind it is functional. The procedure, abridged: as §6
In assay [18] the test system is J774. The assay is described as follows: Antiinflammatory activity against mouse J774 cells assessed as inhibition of LPS-induced COX-2 expression at 10 uM after 24 hrs by Western blot analysis. In kind it is functional. The settings on record: J774, 24 h. The essentials:
as §3

Calls of active or inactive are those of the source. No cut-off for these calls is given here.

The results in this text go back to ChEMBL document CHEMBL3797069, “Betulin Derivatives Effectively Suppress Inflammation in Vitro and in Vivo” (J Nat Prod, 2016).

As for `C=C(C)[C@@H]1CC[C@]2(C(=O)O)CC[C@]3(C)[C@H](CC[C@@H]4[C@@]5(C)Cc6c[nH]nc6C(C)(C)[C@@H]5CC[C@]43C)[C@@H]12`, the result in the assay with J774 [1], in the assay with J774 [3], with J774 [5], in the assay with J774 [8], in the assay on J774 [10] and in the assay with J774 [12] was Active. In addition, the inhibition in vivo at 10 mg/kg with Mus musculus [2] was 27%; in the assay with Mus musculus [13], 44%. Moreover, the Activity stood at 58.2% with J774 [4], 27.5% in the assay with J774 [6] and 28% in the assay on J774 [11]. Besides, the “Remaining IL-6 level (% of LPS-only)” value in the assay on J774 [7] came out at 39.5%. Moreover, in the assay with J774 [9], the “Remaining nitric oxide level (% of LPS-only control)” value was found to be 53.3%.

For `C[C@@H]1C[C@H]2[C@@H]3CCC4=CC(=O)C=C[C@]4(C)[C@@]3(F)[C@@H](O)C[C@]2(C)[C@@]1(O)C(=O)CO` [DEXAMETHASONE], the inhibition at 10 µM in the assay with J774 [14] was found to be 38%; with J774 [16], 86%; in the assay with J774 [17], 85%; in the assay with J774 [18] it was 90%. The inhibition entry in the assay with J774 [15] is “Active”.
